ChEMBL document CHEMBL1148785, “Second generation tetrahydroquinoline-based protein farnesyltransferase inhibitors as antimalarials” (J Med Chem, 2007)

How the values were obtained:
[1] = system: Plasmodium falciparum; test: Inhibition of Plasmodium falciparum protein farnesyltransferase at 50 nM by scintillation proximity assay
[2] = system: Plasmodium falciparum; test: Inhibition of Plasmodium falciparum protein farnesyltransferase at 5 nM by scintillation proximity assay
[3] = system: Plasmodium falciparum; test: Inhibition of Plasmodium falciparum protein farnesyltransferase at 0.5 nM by scintillation proximity assay
[4] = system: Plasmodium falciparum; test: Antimalarial activity against Plasmodium falciparum 3D7; assay type: functional; details: Plasmodium falciparum, 3D7; read-out: ED50 (the source's name)
Outline: (§1)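 Asynchronous culture in type A+ erythrocytes at 0.5% parasitemia and 0.5% hematocrit, grown in RPMI-1640 with 20% heat-inactivated human A+ plasma. Compound was serially diluted from a top final 5 µM, with DMSO vehicle as 100% growth. Plates ran 48 h at 37 °C under 5% CO2/5% O2/90% N2, then [3H]-hypoxanthine (0.3 µCi) for 24 h. Filter-harvested counts were corrected for the uninfected-RBC background. ED50 by linear regression; duplicates averaged.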

[5] = system: Plasmodium falciparum; test: Antimalarial activity against Plasmodium falciparum K1; assay type: functional; details: Plasmodium falciparum, K1; read-out: ED50 (the source's name); outline: as §1

Row | Compound | inhibition [1] [%] | inhibition [2] [%] | inhibition [3] [%] | EC50 [4] [µM] | EC50 [5] [µM]
1 | CC(C)NC(=O)c1ccc2c(c1)CC(N(CC(=O)NC(C)(C)C)S(=O)(=O)c1cn(C)cn1)CN2Cc1cncn1C (stereo not given) | 46 | 7 | 14 | 4 | 2.6
2 | CC(C)COC(=O)N1CCC(CN(C2Cc3cc(C#N)ccc3N(Cc3cncn3C)C2)S(=O)(=O)c2cn(C)cn2)CC1 (stereo not given) | 98 | 90 | 24 | 0.01 | 0.0055
3 | COC(=O)N1CCC(CN(C2Cc3cc(C#N)ccc3N(C(C)c3cnc[nH]3)C2)S(=O)(=O)c2ccccn2)CC1 (stereo not given) | 96 | 79 | 12 | 0.65 | 0.65
4 | Cn1cnc(S(=O)(=O)N(Cc2ncoc2-c2ccccc2)C2Cc3cc(C#N)ccc3N(Cc3cncn3C)C2)c1 (stereo not given) | 92 | 20 | 0 | 0.49 | 0.89
5 | Cn1cncc1CN1CC(N(Cc2ccccc2F)S(=O)(=O)c2cccc3nsnc23)Cc2cc(C#N)ccc21 (stereo not given) | 74 | 28 | 4 | 0.7 | 1
6 | Cn1cnc(CN2CC(N(CC(=O)NC(C)(C)C)S(=O)(=O)c3cccs3)Cc3cc(-c4ccccc4)ccc32)c1 (stereo not given) | 10 | 1 | 4 | 3.5 | > 5
7 | COC(=O)N1CCC(CN(C2Cc3cc(C#N)ccc3N(Cc3cncn3C)C2)S(=O)(=O)C2CC2)CC1 (stereo not given) | 37 | 3 | 0 | > 5 | 3.95
8 | COC(=O)N1CCC(CN(C2Cc3cc(C#N)ccc3N(Cc3cncn3C)C2)S(=O)(=O)N(C)C)CC1 (stereo not given) | 58 | 19 | 0 | 1.6 | 2.4
9 | Cn1cnc(S(=O)(=O)N(CCNC(=O)OC(C)(C)C)C2Cc3cc(C#N)ccc3N(Cc3cncn3C)C2)c1 (stereo not given) | 99 | 90 | 28 | 0.46 | 0.075
10 | Cn1cnc(S(=O)(=O)N(CCOc2cccc3c2OCCO3)C2Cc3cc(C#N)ccc3N(Cc3cncn3C)C2)c1 (stereo not given) | 99 | 91 | 12 | 0.355 | 0.35
11 | Cc1ccccc1CN(C1Cc2cc(-c3ccccc3)ccc2N(Cc2cn(C)cn2)C1)S(=O)(=O)c1cn(C)cn1 (stereo not given) | 46 | 0 | 0 | 2.9 | 1.8
12 | COC(=O)CN(C1Cc2cc(-c3ccccc3)ccc2N(Cc2cn(C)cn2)C1)S(=O)(=O)c1cn(C)cn1 (stereo not given) | 99 | 87 | 37 | 0.375 | 0.35
13 | Cn1cnc(S(=O)(=O)N(Cc2cc3nsnc3cc2Cl)C2Cc3cc(C#N)ccc3N(Cc3cncn3C)C2)c1 (stereo not given) | 90 | 58 | 0 | 3 | 3.75
14 | Cn1cncc1CN1CC(N(Cc2ccc(S(C)(=O)=O)cc2)S(=O)(=O)c2cncn2C)Cc2cc(C#N)ccc21 (stereo not given) | 100 | 100 | 84 | < 0.02 | < 0.02
15 | Cn1cnc(CN2CC(N(CC(=O)NC(C)(C)C)S(C)(=O)=O)Cc3cc(-c4ccccc4)ccc32)c1 (stereo not given) | 2 | 0 | 0 | > 5 | > 5
16 | Cn1cnc(S(=O)(=O)N(Cc2ccc3nonc3c2)C2Cc3cc(C#N)ccc3N(Cc3cncn3C)C2)c1 (stereo not given) | 99 | 95 | 30 | 0.056 | 0.065
17 | COC(=O)N1CCC(CN(C2Cc3cc(C#N)ccc3N(Cc3cccnc3)C2)S(=O)(=O)c2ccccn2)CC1 (stereo not given) | 35 | 12 | 3 | 3.4 | 3
18 | COC(=O)N1CCC(CN(C2Cc3cc(C#N)ccc3N(Cc3cncn3C)C2)S(=O)(=O)c2ccccc2Cl)CC1 (stereo not given) | 97 | 80 | 24 | 0.055 | 0.07
19 | CCN(CC)C(=O)c1ccc2c(c1)CC(N(CC(=O)NC(C)(C)C)S(=O)(=O)c1cn(C)cn1)CN2Cc1cncn1C (stereo not given) | 73 | 23 | 0 | 2.8 | 2.6
20 | Cn1cnc(S(=O)(=O)NC2Cc3cc(-c4ccccc4)ccc3N(Cc3cncn3C)C2)c1 (stereo not given) | 80 | 31 | 14 | 3.5 | > 5
21 | COC(=O)N1CCC(CN(C2Cc3cc(C#N)ccc3N(Cc3cncn3C)C2)S(C)(=O)=O)CC1 (stereo not given) | 66 | 5 | 0 | 2.7 | > 5
22 | CC(=O)Nc1ccc(S(=O)(=O)N(Cc2ccccc2F)C2Cc3cc(C#N)ccc3N(Cc3cncn3C)C2)cc1 (stereo not given) | 25 | 4 | 4 | 0.15 | 0.15
23 | Cn1cnc(S(=O)(=O)N(Cc2ccc(S(C)(=O)=O)cc2Cl)C2Cc3cc(C#N)ccc3N(Cc3cncn3C)C2)c1 (stereo not given) | 99 | 98 | 69 | 0.057 | < 0.02
24 | COC(=O)N1CCC(CN(C2Cc3cc(C#N)ccc3N(Cc3cncn3C)C2)S(=O)(=O)c2cnn(C)c2)CC1 (stereo not given) | 100 | 98 | 39 | 0.042 | 0.045
25 | Cn1cnc(CN2CC(N(CC(=O)NC(C)(C)C)S(=O)(=O)c3cn(C)cn3)Cc3cc(-c4ccccc4)ccc32)c1 (stereo not given) | 97 | 73 | 23 | 0.381 | 0.395
26 | Cn1cnc(CN2CC(N(Cc3ccccc3)S(=O)(=O)c3cn(C)cn3)Cc3cc(-c4ccccc4)ccc32)c1 (stereo not given) | 99 | 90 | 9 | 0.45 | 0.38

Next, values leading:

Row | inhibition [1] [%] | inhibition [2] [%] | inhibition [3] [%] | EC50 [4] [µM] | EC50 [5] [µM] | Compound
27 | 98 | 87 | 32 | 0.7 | 0.7 | C/C=C/C=C\C=C\CN(C1Cc2cc(C#N)ccc2N(Cc2cncn2C)C1)S(=O)(=O)c1ccccn1 (stereo not given)
28 | 99 | 89 | 17 | 0.07 | 0.21 | Cn1cnc(S(=O)(=O)N(Cc2cccnc2)C2Cc3cc(C#N)ccc3N(Cc3cncn3C)C2)c1 (stereo not given)
29 | 62 | 10 | 8 | 0.36 | 3.6 | CN(C)S(=O)(=O)N(Cc1ccccc1F)C1Cc2cc(C#N)ccc2N(Cc2cncn2C)C1 (stereo not given)
30 | 92 | 51 | 92 | 0.08 | 0.093 | Cn1cncc1CN1CC(N(CC2CCN(C(=O)c3ccco3)CC2)S(=O)(=O)c2ccccn2)Cc2cc(C#N)ccc21 (stereo not given)
31 | 97 | 96 | 90 | 0.04 | 0.13 | Cn1cnc(S(=O)(=O)N(CCCCN2C(=O)c3ccccc3C2=O)C2Cc3cc(C#N)ccc3N(Cc3cncn3C)C2)c1 (stereo not given)
32 | 100 | 82 | 19 | 0.23 | 1.25 | Cn1cncc1CN1CC(N(Cc2ccccc2F)S(=O)(=O)c2ccccn2)Cc2cc(C#N)ccc21 (stereo not given)
33 | 43 | 1 | 0 | 0.65 | 0.73 | CC(=O)N(Cc1ccccc1F)C1Cc2cc(C#N)ccc2N(Cc2cncn2C)C1 (stereo not given)
34 | 97 | 70 | 9 | 0.133 | 0.075 | Cn1cncc1CN1CC(N(CCCNC(=O)OC(C)(C)C)S(=O)(=O)c2ccccn2)Cc2cc(C#N)ccc21 (stereo not given)
35 | 97 | 91 | 55 | 0.13 | 0.13 | Cn1cnc(S(=O)(=O)N(CCc2c[nH]c3ccccc23)C2Cc3cc(C#N)ccc3N(Cc3cncn3C)C2)c1 (stereo not given)
36 | 99 | 98 | 54 | 0.0018 | 0.0018 | Cn1cnc(S(=O)(=O)N(CCn2cccc2)C2Cc3cc(C#N)ccc3N(Cc3cncn3C)C2)c1 (stereo not given)
37 | 98 | 96 | 25 | 0.01 | 0.036 | Cn1cnc(S(=O)(=O)N(Cc2ccccn2)C2Cc3cc(C#N)ccc3N(Cc3cncn3C)C2)c1 (stereo not given)
38 | 99 | 82 | 8 | 0.065 | 0.07 | Cn1cnc(S(=O)(=O)N(CCc2ccccc2C(F)(F)F)C2Cc3cc(C#N)ccc3N(Cc3cncn3C)C2)c1 (stereo not given)
39 | 41 | 16 | 11 | 1.2 | 3.05 | CCCS(=O)(=O)N(Cc1ccccc1F)C1Cc2cc(C#N)ccc2N(Cc2cncn2C)C1 (stereo not given)
40 | 100 | 100 | 86 | 0.0062 | 0.0042 | Cn1cnc(S(=O)(=O)N(CCc2ccsc2)C2Cc3cc(C#N)ccc3N(Cc3cncn3C)C2)c1 (stereo not given)
41 | 61 | 11 | 0 | 0.82 | 2.1 | CCS(=O)(=O)N(Cc1ccccc1F)C1Cc2cc(C#N)ccc2N(Cc2cncn2C)C1 (stereo not given)
42 | 81 | 32 | 4 | 0.3 | 0.25 | Cn1cncc1CN1CC(N(CCCCCC(N)=O)S(=O)(=O)c2ccccn2)Cc2cc(C#N)ccc21 (stereo not given)
